# Laboratory results as given in ChEMBL document CHEMBL1144702, “Synthesis and structure-activity relationship studies on tryprostatin A, an inhibitor of breast cancer resistance protein” (Bioorg Med Chem, 2008).
# Activity calls are given as the source filed them. The rule behind the calls is not given here.
# Legend:
# [1] = Cytotoxicity against human H520 cells after 72 hrs by Cell Titer 96 Aqueous Non-Radioactive assay; format: functional; conditions: NCI-H520, 72 h
# Procedure, shortened: (§1)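 MCF7, NCI-H520 and PC-3 cells in RPMI-1640 + 10% FBS, 2 mM L-glutamine, 0.1 mM non-essential amino acids; 1 × 10^4 cells/well, 24 h at 37 °C, then drug in DMSO or EtOH (<1%) for 72 h. Cells under 50% survival at 100 μM retested over further concentrations for GI50. MTS/PMS read at 490 nm, blank subtracted, versus vehicle wells; quadruplicate or more.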
# [2] = system: MCF7; test: Cytotoxicity against human MCF7 cells after 72 hrs by Cell Titer 96 Aqueous Non-Radioactive assay; format: functional; conditions: MCF7, 72 h; procedure, shortened: as §1
# [3] = system: PC-3; test: Cytotoxicity against human PC3 cells after 72 hrs by Cell Titer 96 Aqueous Non-Radioactive assay; format: functional; conditions: PC-3, 72 h; procedure, shortened: as §1
# [4] = Inhibition of tubulin polymerization in presence of microtubule-associated proteins at 60 uM
# Procedure, shortened: (§2)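 Tubulin containing MAPs in PME buffer (100 mM PIPES pH 6.9, 2 mM EGTA, 1 mM MgSO4) with GTP and drug in DMSO, tubulin added last; 37 °C, absorbance change at 351 nm over 10 min. Drug concentration varied across runs for delta absorbance versus concentration curves; colchicine standard curves made for each tubulin batch.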
# [5] = Cytotoxicity against human H520 cells at 10 uM after 72 hrs by Cell Titer 96 Aqueous Non-Radioactive assay; format: functional; conditions: NCI-H520, 72 h, read-out: Inhibition
# Procedure, shortened: (§3)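 MCF7, NCI-H520 or PC-3 cells (RPMI-1640, 10% FBS) plated 1 × 10^4/well, 24 h at 37 °C, exposed 72 h to drug at 10 or 100 μM in DMSO or EtOH vehicle (controls usually 0.2%). Survival by MTS/PMS formazan absorbance at 490 nm, plate blank subtracted, as percent of vehicle wells; quadruplicate; etoposide or m-AMSA positive controls.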
# [6] = Cytotoxicity against human H520 cells at 100 uM after 72 hrs by Cell Titer 96 Aqueous Non-Radioactive assay; format: functional; conditions: NCI-H520, 72 h, read-out: Inhibition; procedure, shortened: as §3
# [7] = system: MCF7; test: Cytotoxicity against human MCF7 cells at 10 uM after 72 hrs by Cell Titer 96 Aqueous Non-Radioactive assay; format: functional; conditions: MCF7, 72 h, read-out: Inhibition; procedure, shortened: as §3
# [8] = system: MCF7; test: Cytotoxicity against human MCF7 cells at 100 uM after 72 hrs by Cell Titer 96 Aqueous Non-Radioactive assay; format: functional; conditions: MCF7, 72 h, read-out: Inhibition; procedure, shortened: as §3
# [9] = system: PC-3; test: Cytotoxicity against human PC3 cells at 10 uM after 72 hrs by Cell Titer 96 Aqueous Non-Radioactive assay; format: functional; conditions: PC-3, 72 h, read-out: Inhibition; procedure, shortened: as §3
# [10] = system: PC-3; test: Cytotoxicity against human PC3 cells at 100 uM after 72 hrs by Cell Titer 96 Aqueous Non-Radioactive assay; format: functional; conditions: PC-3, 72 h, read-out: Inhibition; procedure, shortened: as §3
# [11] = system: CCRF-CEM; test: Cytotoxicity against human CCRF-CEM cells; format: functional
# [12] = Cytotoxicity against human HL60 (TB) cells; format: functional; conditions: HL-60
# [13] = system: K562; test: Cytotoxicity against human K562 cells; format: functional
# [14] = system: MOLT-4; test: Cytotoxicity against human MOLT4 cells; format: functional
# [15] = system: RPMI-8226; test: Cytotoxicity against human RPMI8226 cells; format: functional
# [16] = system: SR; test: Cytotoxicity against human SR cells; format: functional
# [17] = system: HOP-92; test: Cytotoxicity against human HOP92 cells; format: functional
# [18] = system: EKVX; test: Cytotoxicity against human EKVX cells; format: functional
# [19] = system: COLO 205; test: Cytotoxicity against human COLO205 cells; format: functional
# [20] = system: HT-29; test: Cytotoxicity against human HT29 cells; format: functional
# [21] = system: OVCAR-3; test: Cytotoxicity against human OVCAR-3 cells; format: functional
# [22] = system: IGROV-1; test: Cytotoxicity against human IGROV1 cells; format: functional
# [23] = system: DU-145; test: Cytotoxicity against human DU145 cells; format: functional
# [24] = system: LOX IMVI; test: Cytotoxicity against human LOX IMVI cells; format: functional
# [25] = Cytotoxicity against human […]; format: functional
# [26] = system: BT-549; test: Cytotoxicity against human BT549 cells; format: functional
# [27] = system: UO-31; test: Cytotoxicity against human UO31 cells; format: functional
# [28] = target: DNA topoisomerase 2-alpha (Homo sapiens) (UniProt P11388); test: Inhibition of topoisomerase 2 assessed as relaxation of supercoiled DNA at 100 uM
# [29] = Inhibition of tubulin polymerization in presence of microtubule-associated proteins; procedure, shortened: as §2
# [30] = Cell cycle arrest in mouse tsFT210 cells assessed as accumulation at M phase at 100 uM after 18 hrs by flow cytometry; format: functional, cell-based
# Procedure, shortened: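 Synchronous-culture assay: tsFT210 cells seeded at 1x10^5 cells/mL, preincubated 1 h at 32 °C, then incubated with compound 18 h at 32 °C; morphology checked by microscopy; DNA content by flow cytometry after staining with 50 μg/mL propidium iodide, 0.1% sodium citrate, 0.2% NP-40; nuclei/chromosomes stained with Hoechst 33258 after KCl swelling and Carnoy fixation.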
# [31] = Antiproliferative activity against mouse tsFT210 cells after 48 hrs by WST-8 assay; format: functional, cell-based; conditions: tsFT210, 48 h
# Procedure, shortened: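 tsFT210 cells (temperature-sensitive cdc2 mutant from mouse mammary carcinoma FM3A), kept in RPMI 1640 with 10% fetal calf serum at 32 °C; exponentially growing cells exposed to compound at 32 °C for 48 h, then WST-8 added for 4 h at 37 °C; absorbance at 450 nm read to estimate cell number; IC50 reported.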
# [32] = Cell cycle arrest in mouse tsFT210 cells assessed as accumulation at M phase at 30 uM after 18 hrs by flow cytometry; format: functional, cell-based
# Procedure, shortened: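 Murine temperature-sensitive cdc2 mutant tsFT210 cells (from FM3A), kept in RPMI 1640 + 10% FCS at permissive 32 °C; seeded 1x10^5 cells/mL, preincubated 1 h at 32 °C, compound added, 18 h at 32 °C. Microscopy, then propidium iodide (50 μg/mL, 0.1% sodium citrate, 0.2% NP-40) flow cytometry for DNA content; Carnoy-fixed nuclei stained with Hoechst 33258.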
# Chain of DNA topoisomerase 2-alpha (Homo sapiens) (P11388 whole entry): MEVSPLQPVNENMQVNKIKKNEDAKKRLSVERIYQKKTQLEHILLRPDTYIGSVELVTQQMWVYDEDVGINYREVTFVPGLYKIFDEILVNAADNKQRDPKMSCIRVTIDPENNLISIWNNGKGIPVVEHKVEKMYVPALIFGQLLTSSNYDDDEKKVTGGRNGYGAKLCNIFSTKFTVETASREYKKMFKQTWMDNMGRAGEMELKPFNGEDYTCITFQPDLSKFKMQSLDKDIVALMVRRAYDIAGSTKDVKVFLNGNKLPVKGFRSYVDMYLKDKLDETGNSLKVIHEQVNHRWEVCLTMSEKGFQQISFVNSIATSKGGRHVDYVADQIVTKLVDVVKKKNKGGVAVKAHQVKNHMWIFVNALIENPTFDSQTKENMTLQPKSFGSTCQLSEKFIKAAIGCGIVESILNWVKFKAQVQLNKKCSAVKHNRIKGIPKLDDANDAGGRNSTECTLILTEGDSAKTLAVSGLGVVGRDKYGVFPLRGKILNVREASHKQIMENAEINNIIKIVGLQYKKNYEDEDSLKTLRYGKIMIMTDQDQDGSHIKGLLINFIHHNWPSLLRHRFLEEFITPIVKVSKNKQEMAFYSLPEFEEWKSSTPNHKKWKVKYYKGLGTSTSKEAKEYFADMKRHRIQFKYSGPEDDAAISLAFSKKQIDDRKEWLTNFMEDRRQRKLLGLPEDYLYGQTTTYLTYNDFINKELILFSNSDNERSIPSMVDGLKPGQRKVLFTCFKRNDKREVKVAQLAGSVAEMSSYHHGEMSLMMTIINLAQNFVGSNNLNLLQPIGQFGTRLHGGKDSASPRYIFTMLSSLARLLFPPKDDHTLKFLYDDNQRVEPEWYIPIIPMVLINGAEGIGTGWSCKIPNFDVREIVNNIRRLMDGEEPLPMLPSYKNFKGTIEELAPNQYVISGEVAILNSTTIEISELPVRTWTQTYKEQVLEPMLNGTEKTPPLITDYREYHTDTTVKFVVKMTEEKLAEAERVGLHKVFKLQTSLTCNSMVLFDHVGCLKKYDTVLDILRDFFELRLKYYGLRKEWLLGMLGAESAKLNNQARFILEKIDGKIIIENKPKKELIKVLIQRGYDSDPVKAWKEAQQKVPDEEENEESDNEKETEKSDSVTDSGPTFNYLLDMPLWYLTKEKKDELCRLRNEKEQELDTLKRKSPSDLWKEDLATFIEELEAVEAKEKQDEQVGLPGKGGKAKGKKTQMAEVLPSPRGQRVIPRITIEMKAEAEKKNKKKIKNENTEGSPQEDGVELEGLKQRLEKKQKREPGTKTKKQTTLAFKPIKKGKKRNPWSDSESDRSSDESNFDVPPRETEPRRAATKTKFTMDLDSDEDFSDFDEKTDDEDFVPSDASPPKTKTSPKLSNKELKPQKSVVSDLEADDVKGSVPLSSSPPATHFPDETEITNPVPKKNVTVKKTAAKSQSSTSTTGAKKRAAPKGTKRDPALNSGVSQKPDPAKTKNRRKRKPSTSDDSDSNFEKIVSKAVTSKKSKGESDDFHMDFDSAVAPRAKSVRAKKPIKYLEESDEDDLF
compound,measurement,setting,value
COc1cc([C@@H]2c3cc4c(cc3[C@@H](O[C@@H]3O[C@@H]5CO[C@@H](C)O[C@H]5[C@H](O)[C@H]3O)[C@H]3COC(=O)[C@H]23)OCO4)cc(OC)c1O [ETOPOSIDE],GI50,[1],8.7 µM
same,GI50,[2],55.6 µM
same,GI50,[3],11.1 µM
CC(C)=CCc1[nH]c2ccccc2c1C[C@@H]1NC(=O)[C@H]2CCCN2C1=O,inhibition,[4],< 2%
same,percent cell survival relative to vehicle at 10 µM,[5],88.3%
same,cell survival (% of vehicle control) at 100 µM,[6],0.1%
same,cell survival (% of vehicle control) at 10 µM,[7],73.6%
same,cell survival (% of vehicle control) at 100 µM,[8],0%
same,percent cell survival relative to vehicle control at 10 µM,[9],59.3%
same,percent cell survival at 100 µM,[10],0.2%
same,GI50,[1],11.9 µM
same,GI50,[11],3.22 µM
same,GI50,[12],22.4 µM
same,GI50,[13],20.1 µM
same,GI50,[14],5.96 µM
same,GI50,[15],5.54 µM
same,GI50,[16],9.46 µM
same,GI50,[17],1.7 µM
same,GI50,[18],6.9 µM
same,GI50,[19],17.7 µM
same,GI50,[20],5.25 µM
same,GI50,[21],9.69 µM
same,GI50,[22],11.5 µM
same,GI50,[23],14 µM
same,GI50,[24],9.23 µM
same,GI50,[25],14.9 µM
same,GI50,[26],13.2 µM
same,GI50,[27],14.7 µM
COc1ccc2c(C[C@H]3NC(=O)[C@H]4CCCN4C3=O)c(CC=C(C)C)[nH]c2c1,Activity,[28],inactive
same,IC50,[29],> 700 µM
same,percent cell survival relative to vehicle at 10 µM,[5],81.7%
same,cell survival (% of vehicle control) at 100 µM,[6],75.2%
same,cell survival (% of vehicle control) at 10 µM,[7],> 100%
same,cell survival (% of vehicle control) at 100 µM,[8],> 100%
same,percent cell survival relative to vehicle control at 10 µM,[9],> 100%
same,percent cell survival at 100 µM,[10],83.7%
same,GI50,[2],> 25 µM
same,GI50,[3],> 25 µM
same,GI50,[11],> 25 µM
same,GI50,[12],> 25 µM
same,GI50,[13],> 25 µM
same,GI50,[14],> 25 µM
same,GI50,[15],> 25 µM
same,GI50,[16],> 25 µM
same,GI50,[17],23.1 µM
same,GI50,[18],> 25 µM
same,GI50,[19],> 25 µM
same,GI50,[21],> 25 µM
same,GI50,[22],> 25 µM
same,GI50,[23],> 25 µM
same,GI50,[24],> 25 µM
same,GI50,[25],> 25 µM
same,GI50,[26],> 25 µM
same,GI50,[27],> 25 µM
CC(C)=CCc1[nH]c2ccccc2c1C[C@H]1NC(=O)[C@H]2CCCN2C1=O,Activity,[28],inactive
same,IC50,[29],> 700 µM
same,percent cell survival relative to vehicle at 10 µM,[5],> 100%
same,cell survival (% of vehicle control) at 100 µM,[6],99.8%
same,cell survival (% of vehicle control) at 10 µM,[7],> 100%
same,cell survival (% of vehicle control) at 100 µM,[8],> 100%
same,percent cell survival relative to vehicle control at 10 µM,[9],95.8%
same,percent cell survival at 100 µM,[10],78.9%
same,GI50,[2],40 µM
same,GI50,[3],21.2 µM
same,GI50,[11],25.1 µM
same,GI50,[12],29 µM
same,GI50,[13],25.8 µM
same,GI50,[14],21 µM
same,GI50,[15],12.9 µM
same,GI50,[16],12.1 µM
same,GI50,[18],39.4 µM
same,GI50,[19],21.2 µM
same,GI50,[20],37.5 µM
same,GI50,[21],38.2 µM
same,GI50,[22],16 µM
same,GI50,[23],> 50 µM
same,GI50,[24],> 50 µM
same,GI50,[25],11.9 µM
same,GI50,[26],7.21 µM
same,GI50,[27],12.6 µM
COc1ccc2c(C[C@@H]3NC(=O)[C@H]4CCCN4C3=O)c(CC=C(C)C)[nH]c2c1,inhibition,[4],< 2%
same,percent cell survival relative to vehicle at 10 µM,[5],99.3%
same,cell survival (% of vehicle control) at 100 µM,[6],98.5%
same,cell survival (% of vehicle control) at 10 µM,[7],> 100%
same,cell survival (% of vehicle control) at 100 µM,[8],99%
same,percent cell survival relative to vehicle control at 10 µM,[9],> 100%
same,percent cell survival at 100 µM,[10],> 100%
same,GI50,[2],> 100 µM
same,GI50,[3],> 100 µM
same,GI50,[11],99.4 µM
same,GI50,[12],> 100 µM
same,GI50,[13],> 100 µM
same,GI50,[14],> 100 µM
same,GI50,[15],92 µM
same,GI50,[16],76.9 µM
same,GI50,[17],16.8 µM
same,GI50,[18],> 100 µM
same,GI50,[19],> 100 µM
same,GI50,[20],40.3 µM
same,GI50,[21],85.5 µM
same,GI50,[22],50 µM
same,GI50,[23],> 100 µM
same,GI50,[24],> 100 µM
same,GI50,[25],> 100 µM
same,GI50,[26],> 100 µM
same,GI50,[27],> 100 µM
COc1ccc2c(C[C@@H]3NC(=O)[C@H](Cc4ccccc4)NC3=O)c[nH]c2c1,Activity,[30],Active
same,IC50,[31],100 µM
COc1ccc2c(C[C@@H]3NC(=O)[C@@H]4CCCN4C3=O)c(CC=C(C)C)[nH]c2c1 [TRYPROSTATIN A],IC50,[29],250 µM
same,percent cell survival relative to vehicle at 10 µM,[5],80.1%
same,cell survival (% of vehicle control) at 100 µM,[6],79.4%
same,cell survival (% of vehicle control) at 10 µM,[7],> 100%
same,cell survival (% of vehicle control) at 100 µM,[8],95%
same,percent cell survival relative to vehicle control at 10 µM,[9],99.2%
same,percent cell survival at 100 µM,[10],95.6%
same,GI50,[2],> 100 µM
same,GI50,[3],94 µM
same,GI50,[11],> 100 µM
same,GI50,[12],11.3 µM
same,GI50,[13],2.73 µM
same,GI50,[15],37.1 µM
same,GI50,[16],5.68 µM
same,GI50,[17],21.2 µM
same,GI50,[18],> 100 µM
same,GI50,[19],> 100 µM
same,GI50,[21],> 100 µM
same,GI50,[22],90.5 µM
same,GI50,[23],> 100 µM
same,GI50,[24],> 100 µM
same,GI50,[25],> 100 µM
same,GI50,[26],79.7 µM
same,GI50,[27],> 100 µM
same,IC50,[31],68 µM
same,Activity,[32],Active
